Experimental data from ChEMBL document CHEMBL3352107, “Development of radamide analogs as Grp94 inhibitors” (Bioorg Med Chem, 2014).
pIC50: −log10 of the molar value. The source made the active and inactive calls. The rule behind the calls is not given here.

Experiments:
[1] = target: Endoplasmin (Homo sapiens) (UniProt P14625); test: Inhibition of recombinant Grp94 (unknown origin) assessed as tracer bound at 25 uM after 24 hrs by fluorescence polarization assay relative to control; parameters: scale not given: the % may be the effect or the level left
Sequence of Endoplasmin (Homo sapiens) (P14625 whole entry, canonical isoform): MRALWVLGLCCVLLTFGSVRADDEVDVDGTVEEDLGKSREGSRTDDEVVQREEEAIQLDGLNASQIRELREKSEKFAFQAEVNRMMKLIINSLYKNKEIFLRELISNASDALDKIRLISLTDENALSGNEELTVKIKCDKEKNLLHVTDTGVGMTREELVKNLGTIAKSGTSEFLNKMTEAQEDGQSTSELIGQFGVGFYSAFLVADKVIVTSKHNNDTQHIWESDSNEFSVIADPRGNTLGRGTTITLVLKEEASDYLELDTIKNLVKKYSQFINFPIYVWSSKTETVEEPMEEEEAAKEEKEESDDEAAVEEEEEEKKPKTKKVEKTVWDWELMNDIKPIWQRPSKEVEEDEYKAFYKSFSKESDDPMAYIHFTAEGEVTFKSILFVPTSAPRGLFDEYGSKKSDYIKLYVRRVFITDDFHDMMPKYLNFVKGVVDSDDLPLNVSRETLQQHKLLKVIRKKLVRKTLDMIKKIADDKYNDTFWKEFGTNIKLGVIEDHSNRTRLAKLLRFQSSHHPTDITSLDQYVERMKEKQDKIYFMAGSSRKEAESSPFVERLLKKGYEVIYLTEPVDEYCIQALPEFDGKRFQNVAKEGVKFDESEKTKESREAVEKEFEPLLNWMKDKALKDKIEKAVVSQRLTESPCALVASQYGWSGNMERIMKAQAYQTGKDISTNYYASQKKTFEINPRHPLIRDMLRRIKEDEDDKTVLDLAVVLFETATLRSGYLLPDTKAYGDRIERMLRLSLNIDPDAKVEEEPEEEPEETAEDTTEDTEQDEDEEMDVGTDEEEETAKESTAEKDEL
How it was run: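 Single-point screen at 25 μM. Recombinant cGrp94 (10 nM) and FITC-geldanamycin tracer (6 nM) incubated 24 h at 4°C with rocking in HEPES pH 7.3 buffer containing molybdate, DTT, NP-40 and BGG (1% DMSO). Polarization read at 485/528 nm. Percent tracer bound scaled between DMSO mP (100%) and free tracer mP (0%). Geldanamycin 50 nM was the positive control. Triplicate.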

[2] = target: Endoplasmin (Homo sapiens) (UniProt P14625); test: Inhibition of Gpr94 in human MDA-MB-231 cells assessed as decrease in IGF-II secretion at 1 to 10 uM by Western blot analysis; type: cell-based
How it was run: (§1)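 Cells plated in 6-well plates and exposed 24 h to high and low compound concentrations, 15 μM radicicol, or DMSO only (0.25% DMSO final). Lysed in MPER with protease inhibitors on ice and clarified at 4°C. Protein measured by BCA. 20 μg per lane run reducing on SDS-PAGE, blotted to PVDF and probed with specific antibodies, HRP secondary, chemiluminescence. For IGF-II, medium volumes normalized to equal actin were blotted.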

MDA-MB-231 [3] = test: Inhibition of cell migration in human MDA-MB-231 cells assessed as reduction of cell migrated into scratched area after 16 to 24 hrs by wound healing assay; type: functional, cell-based
How it was run: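 Cells seeded at 200000/well and grown 24 h to a confluent monolayer at 37°C, 5% CO2. Each well scratched with a sterile pipet tip and photographed at 0 h. Compound added at 2.5 up to 25 μM (0.25% DMSO final). Migration into the wound photographed at 16 and 24 h. Quadruplicate wells on two different days.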

[4] = target: Heat shock protein HSP 90-alpha (Homo sapiens) (UniProt P07900); test: Inhibition of Hsp90alpha in human RPMI18226 cells assessed as Akt degradation at 0.5 to 5 fold antiproliferative IC50 concentration by Western blot analysis; type: cell-based; how it was run: as §1
[5] = target: Heat shock protein HSP 90-alpha (Homo sapiens) (UniProt P07900); test: Inhibition of Hsp90alpha in human MDA-MB-231 cells assessed as Akt degradation at 60 uM by Western blot analysis; type: cell-based; how it was run: as §1
[6] = Antiproliferative activity against human RPMI18226 cells after 72 hrs by MTS/PMS proliferation assay; type: functional, cell-based; settings: RPMI18226, 72 h
How it was run: (§2)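 Cells kept in RPMI1640 (RPMI 8226) or DMEM (MDA-MB-231) with nonessential amino acids, 2 mM L-glutamine, penicillin/streptomycin and 10% FBS at 37°C, 5% CO2. Seeded at 2000/well, attached overnight, then given compound across a concentration range in 1% DMSO final for 72 h. Viable cells read by MTS/PMS. 1% DMSO wells set as 100%. IC50 from separate triplicate experiments.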

MDA-MB-231 [7] = test: Cytotoxicity against human MDA-MB-231 cells at 2.5 to 25 uM after 24 hrs; type: cell-based; settings: mda-mb-231, 24 h
[8] = target: Endoplasmin (Homo sapiens) (UniProt P14625); test: Inhibition of Gpr94 in human RPMI18226 cells assessed as decrease in IGF-II secretion at 0.25 to 2 fold antiproliferative IC50 concentration by Western blot analysis; type: cell-based; how it was run: as §1
[9] = target: Endoplasmin (Homo sapiens) (UniProt P14625); test: Binding affinity to Gpr94 in human RPMI18226 cells using 9G10 antibody by immunoblotting analysis; type: cell-based
How it was run: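 Radicicol 15 μM was the positive control and DMSO the negative control. Detergent lysates pulled down with conformation-specific anti-Grp94 antibody 9G10 on protein G magnetic beads, then immunoblotted for Grp94.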

[10] = target: Endoplasmin (Homo sapiens) (UniProt P14625); test: Binding affinity to Gpr94 in human MDA-MB-231 cells assessed as conformational change using 9G10 antibody by immunoblotting analysis; type: cell-based
How it was run: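 MDA-MB-231 cells treated overnight at 10 μM (high) or 1 μM (low). Radicicol 15 μM was the positive control and DMSO the negative control. Detergent lysates immunoprecipitated with the conformation-specific anti-Grp94 antibody 9G10, which recognizes only open, unliganded Grp94, on protein G magnetic beads. Precipitates immunoblotted for Grp94.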

MDA-MB-231 [11] = test: Antiproliferative activity against human MDA-MB-231 cells after 72 hrs by MTS/PMS proliferation assay; type: functional, cell-based; settings: MDA-MB-231, 72 h; how it was run: as §2
[12] = target: Heat shock protein HSP 90-alpha (Homo sapiens) (UniProt P07900); test: Inhibition of Hsp90alpha in human MDA-MB-231 cells assessed as cyclin D1 degradation at 60 uM by Western blot analysis; type: cell-based; how it was run: as §1
[13] = target: Heat shock protein HSP 90-alpha (Homo sapiens) (UniProt P07900); test: Inhibition of Hsp90alpha in human RPMI18226 cells assessed as cyclin D1 degradation at 0.5 to 5 fold antiproliferative IC50 concentration by Western blot analysis; type: cell-based; how it was run: as §1
[14] = target: Endoplasmin (Homo sapiens) (UniProt P14625); test: Inhibition of recombinant Grp94 (unknown origin) assessed as tracer bound at 25 uM after 24 hrs by fluorescence polarization assay relative to HSP90alpha (unknown origin)
How it was run: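 Compounds at 25 μM incubated 24 h with either cGrp94 or Hsp90α plus FITC-geldanamycin tracer (1% DMSO) to compare the two isoforms. Fluorescence polarization gave percent tracer bound, with DMSO as 100% and free tracer as 0%. Geldanamycin 50 nM was the positive control. Triplicate.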

[15] = target: Heat shock protein HSP 90-alpha (Homo sapiens) (UniProt P07900); test: Inhibition of Hsp90alpha in human MDA-MB-231 cells assessed as cyclin D1 degradation at 80 uM by Western blot analysis; type: cell-based; how it was run: as §1
[16] = target: Heat shock protein HSP 90-alpha (Homo sapiens) (UniProt P07900); test: Inhibition of Hsp90alpha in human MDA-MB-231 cells assessed as Akt degradation at 80 uM by Western blot analysis; type: cell-based; how it was run: as §1
[17] = target: Heat shock protein HSP 90-alpha (Homo sapiens) (UniProt P07900); test: Inhibition of Hsp90alpha in human RPMI18226 cells assessed as Akt degradation at 5 fold antiproliferative IC50 concentration by Western blot analysis; type: cell-based; how it was run: as §1
[18] = target: Heat shock protein HSP 90-alpha (Homo sapiens) (UniProt P07900); test: Inhibition of Hsp90alpha in human RPMI18226 cells assessed as cyclin D1 degradation at 5 fold antiproliferative IC50 concentration by Western blot analysis; type: cell-based; how it was run: as §1

Activity [1]	Compound	further results
9.3%	COC(=O)c1c(O)cc(O)c(Cl)c1CCC(=O)Nc1cccc(Br)c1	–
10.2%	COC(=O)c1c(O)cc(O)c(Cl)c1CCC(=O)Nc1ncns1	–
0.2%	COC(=O)c1c(O)cc(O)c(Cl)c1CCC(=O)Nc1ncccc1Br	–
15.6%	COC(=O)c1c(O)cc(O)c(Cl)c1CCC(=O)Nc1cc(Cl)cc(Cl)c1	–
18.6%	CCN(C(=O)CCc1c(Cl)c(O)cc(O)c1C(=O)OC)c1ccccc1	–
19.8%	COC(=O)c1c(O)cc(O)c(Cl)c1CCC(=O)Nc1ccccc1	–
5.4%	COC(=O)c1c(O)cc(O)c(Cl)c1CCC(=O)Nc1ccc(C#N)cc1	–
3.4%	COC(=O)c1c(O)cc(O)c(Cl)c1CCC(=O)Nc1ccccc1C	–
85%	COC(=O)c1c(O)cc(O)c(Cl)c1CCC(=O)Nc1ccc(-c2ccccc2)cc1	–
16.7%	COC(=O)c1c(O)cc(O)c(Cl)c1CCC(=O)Nc1ncccn1	–
20.5%	COC(=O)c1c(O)cc(O)c(Cl)c1CCC(=O)Nc1ccccc1N	–
71.4%	COC(=O)c1c(O)cc(O)c(Cl)c1CCC(=O)Nc1ccc(Br)c(Cl)c1	–
17.4%	COC(=O)c1c(O)cc(O)c(Cl)c1CCC(=O)Nc1cccc(N)c1	–
2.5%	COC(=O)c1c(O)cc(O)c(Cl)c1CCC(=O)N(O)c1ccccc1	–
1%	COC(=O)c1c(O)cc(O)c(Cl)c1CCC(=O)Nc1ccccn1	inhibition [2]: Active; inhibition (MDA-MB-231 [3]): Dose-dependent effect; inhibition [4]: inactive; inhibition [5]: inactive; pIC50 [6]: 5.04; Activity (MDA-MB-231 [7]): Non-toxic; inhibition [8]: Active; Activity [9]: Dose-dependent effect; Activity [10]: Dose-dependent effect; pIC50 (MDA-MB-231 [11]): 4.92; inhibition [12]: inactive; inhibition [13]: inactive
10.9%	COC(=O)c1c(O)cc(O)c(Cl)c1CCC(=O)Nc1ccc(F)cc1	–
11.6%	COC(=O)c1c(O)cc(O)c(Cl)c1CCC(=O)Nc1cncnc1	–
65.8%	COC(=O)c1c(O)cc(O)c(Cl)c1CCC(=O)NCc1ccccc1	–
18%	COC(=O)c1c(O)cc(O)c(Cl)c1CCC(=O)Nc1ccccc1O	–
12.7%	C#Cc1ccc(NC(=O)CCc2c(Cl)c(O)cc(O)c2C(=O)OC)cc1	–
30.2%	COC(=O)c1c(O)cc(O)c(Cl)c1CCC(=O)N(c1ccccc1)C(C)C	–
39.4%	COC(=O)c1c(O)cc(O)c(Cl)c1CCC(=O)Nc1cccc(C(F)(F)F)c1	–

Activity [1]	Compound	further results
5.1%	COC(=O)c1c(O)cc(O)c(Cl)c1CCC(=O)Nc1nnc(Br)s1	–
15.7%	COC(=O)c1c(O)cc(O)c(Cl)c1CCC(=O)Nc1ccc(Cl)cc1	–
13.4%	COC(=O)c1c(O)cc(O)c(Cl)c1CCC(=O)Nc1ccccc1C(F)(F)F	–
1.4%	COC(=O)c1c(O)cc(O)c(Cl)c1CCC(=O)Nc1cccc(Cl)n1	–
33%	COC(=O)c1c(O)cc(O)c(Cl)c1CCC(=O)NCCc1ccccc1	–
8.3%	COC(=O)c1c(O)cc(O)c(Cl)c1CCC(=O)Nc1cccc(NC(C)=O)c1	–
16.3%	COC(=O)c1c(O)cc(O)c(Cl)c1CCC(=O)Nc1ccccc1F	–
2.1%	COC(=O)c1c(O)cc(O)c(Cl)c1CCC(=O)Nc1ccc(Br)cc1	Ratio [14]: 27
9.8%	COC(=O)c1c(O)cc(O)c(Cl)c1CCC(=O)Nc1ncccc1Cl	–
6.6%	COC(=O)c1c(O)cc(O)c(Cl)c1CCC(=O)Nc1nccs1	inhibition [2]: Active; inhibition [15]: Active; inhibition (MDA-MB-231 [3]): Dose-dependent effect; inhibition [16]: Active; pIC50 [6]: 5.11; Activity (MDA-MB-231 [7]): Non-toxic; inhibition [8]: Active; inhibition [17]: Active; Activity [9]: Dose-dependent effect; inhibition [18]: Active; Activity [10]: Dose-dependent effect; pIC50 (MDA-MB-231 [11]): 4.80
0.1%	COC(=O)c1c(O)cc(O)c(Cl)c1CCC(=O)Nc1ccccc1Cl	Ratio [14]: 8
34.5%	COC(=O)c1c(O)cc(O)c(Cl)c1CCC(=O)Nc1ccc(C(F)(F)F)cc1	–
26.1%	COC(=O)c1c(O)cc(O)c(Cl)c1CCC(=O)NC1CCCCC1	–
27.7%	COC(=O)c1c(O)cc(O)c(Cl)c1CCC(=O)Nc1ncc(Br)s1	–
8.7%	COC(=O)c1c(O)cc(O)c(Cl)c1CCC(=O)Nc1nncs1	–
12.2%	COC(=O)c1c(O)cc(O)c(Cl)c1CCC(=O)Nc1cccnn1	–
19.8%	COC(=O)c1c(O)cc(O)c(Cl)c1CCC(=O)Nc1ccc(OC)cc1	–
14.9%	COC(=O)c1c(O)cc(O)c(Cl)c1CCC(=O)Nc1cccnc1	–
29.8%	COC(=O)c1c(O)cc(O)c(Cl)c1CCC(=O)Nc1ccc(I)cc1	–
24.9%	COC(=O)c1c(O)cc(O)c(Cl)c1CCC(=O)Nc1cccc(Cl)c1Br	–
0.1%	COC(=O)c1c(O)cc(O)c(Cl)c1CCC(=O)Nc1cccc(Cl)c1	Ratio [14]: 25
11%	COC(=O)c1c(O)cc(O)c(Cl)c1CCC(=O)Nc1cccc(F)c1	–

Activity [1]	Compound	further results
0.1%	COC(=O)c1c(O)cc(O)c(Cl)c1CCC(=O)Nc1ccc(Br)cn1	–
34.9%	COC(=O)c1c(O)cc(O)c(Cl)c1CCC(=O)Nc1ccncc1	–
22.4%	COC(=O)c1c(O)cc(O)c(Cl)c1CCC(=O)Nc1ncc(Cl)s1	–
16.7%	COC(=O)c1c(O)cc(O)c(Cl)c1CCC(=O)N(C)c1ccccc1	–
18.7%	COC(=O)c1c(O)cc(O)c(Cl)c1CCC(=O)Nc1ccc(C)cc1	–
6.5%	COC(=O)c1c(O)cc(O)c(Cl)c1CCC(=O)Nc1ccc(O)cc1	–
27.4%	COC(=O)c1c(O)cc(O)c(Cl)c1CCC(=O)Nc1cccc(OC)c1	–
7.7%	COC(=O)c1c(O)cc(O)c(Cl)c1CCC(=O)Nc1cc(Cl)ccn1	–
50.7%	COC(=O)c1c(O)cc(O)c(Cl)c1CCC(=O)Nc1ccc(Br)cc1Br	–
3.5%	COC(=O)c1c(O)cc(O)c(Cl)c1CCC(=O)Nc1cccc(O)c1	–
16.1%	COC(=O)c1c(O)cc(O)c(Cl)c1CCC(=O)Nc1ccccc1OC	–
16.6%	COC(=O)c1c(O)cc(O)c(Cl)c1CCC(=O)Nc1cnccn1	–
7.9%	COC(=O)c1c(O)cc(O)c(Cl)c1CCC(=O)Nc1ccccc1I	–
6.1%	COC(=O)c1c(O)cc(O)c(Cl)c1CCC(=O)Nc1ccccc1Br	–
59%	COC(=O)c1c(O)cc(O)c(Cl)c1CCC(=O)Nc1ccc(C(C)C)cc1	–
46.8%	COC(=O)c1c(O)cc(O)c(Cl)c1CCC(=O)Nc1cccc(-c2ccccc2)c1	–
23%	COC(=O)c1c(O)cc(O)c(Cl)c1CCC(=O)N1CCc2ccccc21	–
26.3%	COC(=O)c1c(O)cc(O)c(Cl)c1CCC(=O)NNc1ccccc1	–
19.5%	COC(=O)c1c(O)cc(O)c(Cl)c1CCC(=O)Nc1cnncn1	–
15.7%	COC(=O)c1c(O)cc(O)c(Cl)c1CCC(=O)Nc1ccc(N)cc1	–
